Results from PubChem BioAssay AID552 (SRMLSC, 2006).
Out of some 20,000 compounds screened, about 10 (0.05%) were called active. The full list was thinned out, with actives kept by preference. Values without a mark were called inactive. No stated cut-off is given here; in the data, active means inhibition above about 40%; inactive means the rest.

Assay: antibacterial activity on E. coli BW25113 – strain BW25113 wild type, absorbance readout, primary screen (AID 552);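 further: bacteria exposed to compound for 20 hours at 37 °C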
Conditions: E. coli BW25113 growth inhibition, OD600; at 10 µM; stronger effect = higher value
In short: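 System: bacterial strain in a whole-cell growth screen; medium: LB broth with 50 µg/mL kanamycin; detection: absorbance at 615 nm; schedule: 20 h exposure, 37 °C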

Row | SMILES | inhibition
1 | O=C(C1CCCO1)N(Cc1ccccc1)c1ccccc1 (centres undefined) | -16.8%
2 | O=C(Nc1ccccc1N1CCCCC1)c1cccc(F)c1 | 0.18%
3 | CCOC(=O)c1cnc2sccn2c1=O | -15.3%
4 | COc1c(C(=O)N2CCCC2)ccc2ccccc12 | -8.42%
5 | O=C(O)Cc1ccc(NC(=O)c2cccs2)cc1 | -19.2%
6 | Cc1noc(C)c1C(=O)NC(C)c1ccc2c(c1)OCO2 (centres undefined) | -22.5%
7 | Cc1cc(C(=O)Nc2c(C)n(C)n(-c3ccccc3)c2=O)cs1 | -12.7%
8 | CC1CC(C)CN(CC(=O)Nc2ccc(S(N)(=O)=O)cc2)C1 (centres undefined) | 0.613%
9 | O=C(Nc1cccnc1)c1ccc2c(c1)OCO2 | 6.74%
10 | CCn1c(SCC(=O)Nc2nccs2)nnc1-c1ccncc1 | -9.46%
11 | COc1ccc(-c2noc(COc3ccc(Cl)c(C)c3)n2)cc1 | 15.8%
12 | CC(C)c1ccc(N2CC(C(=O)Nc3nccs3)CC2=O)cc1 (centres undefined) | 2.9%
13 | CCOC(=O)c1cc(NC(=O)c2cccnc2)cc(C(=O)OCC)c1 | -7.79%
14 | Cc1ccc(SCCN2C(=O)NC(C)(C)C2=O)cc1 | 4.35%
15 | O=C(NCc1ccco1)c1cc(-c2cccnc2)nc2ccc(Cl)cc12 | -19.8%
16 | CCOC(=O)n1c(SCC(=O)N(CC)CC)nc2ccccc21 | -3.3%
17 | COc1ccccc1-c1cc(C(=O)NCCCn2ccnc2)no1 | -4.16%
18 | CCN1CCN(C(=O)CN(C)S(=O)(=O)c2ccc(OC)cc2)CC1 | -16.9%
19 | COc1ccc(NC(=O)CCNC(=O)Cn2ccc3ccccc3c2=O)c(OC)c1 | -0.805%
20 | CCOC(=O)c1c(C)nc(-c2ccccc2)nc1NC(=O)C(C)C | -20.2%
21 | CC(=O)Nc1ccc(S(=O)(=O)Nc2nc3n(n2)C(c2ccccc2)CC(=O)N3)cc1 (centres undefined) | -1.04%
22 | O=C(Nc1nn(Cc2ccccc2F)cc1Br)c1cccs1 | -14.1%
23 | COC(=O)C(C)N(C#N)c1nc(C)nc(C)n1 (centres undefined) | -24.9%
24 | COC(=O)CN(c1nc(C)c(Cl)c(OC)n1)S(=O)(=O)c1ccc(C)cc1 | -1.76%
25 | Cn1c(=O)n(C)c2cc(C(=O)Nc3ccc4c(c3)OCO4)ccc21 | -11.7%

Row | SMILES | inhibition
26 | CCN(CC)S(=O)(=O)c1ccc(NC(=O)CN(c2cccc(F)c2)S(C)(=O)=O)cc1 | -6.94%
27 | COC(=O)c1ccc(Oc2nc(Nc3ccc(F)cc3)nc(N3CCCC3)n2)cc1 | -16.9%
28 | COc1ccccc1NC1=NC2(CCCC2)N=C(N)N1 | 5.8%
29 | CCCC1CC(C)(C(=O)Cn2[nH]c(=O)ccc2=O)OC1=O (centres undefined) | 19.6%
30 | CC(C)n1c(NCc2c[nH]c3ccccc23)nc2ccccc21 | 18.1%
31 | COCCn1c(CN(Cc2ccccc2)Cc2ccccc2)nc2c1c(=O)n(C)c(=O)n2C | 12.3%
32 | CCCCn1c(CN2CCN(CCO)CC2)nc2ccccc21 | -3.29%
33 | CCc1nnc(NC(=O)c2ccc(S(=O)(=O)NC3CCCCC3)cc2)s1 | -3.77%
34 | COc1ccc(S(=O)(=O)N2CCCC2)c(C)c1C | -7.21%
35 | CCn1cc(NC(=O)Nc2ccc(OC)c(OC)c2)c(C(N)=O)n1 | -17.1%
36 | CCOC(=O)c1ccc(NC(=O)CSc2nnc(COc3ccccc3OC)n2C)cc1 | -14.8%
37 | O=C(Nc1ccccc1)N(Cc1cccnc1)Cc1ccco1 | -3.67%
38 | O=C(CSc1nc(-c2ccco2)cc(C(F)(F)F)n1)N1CCc2ccccc2C1 | -19.6%
39 | COC(=O)Cc1c(C)c2ccc(OCC(=O)NCc3ccc4c(c3)OCO4)cc2oc1=O | -21.1%
40 | C=CCn1c(SCc2nnc(-c3ccccc3)o2)nnc1C(O)c1ccccc1 (centres undefined) | -17.5%
41 | CN(C)CCNC(CC(=O)Nc1ccc(Cl)c(Cl)c1)C(=O)O (centres undefined) | -14.6%
42 | CCc1nnc(NC(=O)C2CCCN2S(=O)(=O)c2ccccc2)s1 (centres undefined) | -21%
43 | CSc1cccc(NC(=O)CSc2ccccc2)c1 | -12.8%
44 | Cc1ccc(S(=O)(=O)N(C)CC(=O)NC2CCCC2)cc1 | -2.1%
45 | Cc1cccc(C(=O)Nc2ccc(CC(=O)O)cc2)c1 | -0.63%
46 | CC1(C)CC(=O)C=C(NCc2ccncc2)C1 | -1.29%
47 | CCOC(=O)N1CCN(CC(=O)c2c(C)[nH]c3ccccc23)CC1 | 8.75%
48 | Cc1noc(C)c1CSc1nc2cc(S(=O)(=O)N3CCOCC3)ccc2o1 | -3.26%
49 | Cc1cc(Cl)ccc1N1C(=O)CC(SCCC(=O)O)C1=O (centres undefined) | 0.27%
50 | O=C(c1ccco1)N1CCN(C(=O)C2CC(c3ccc(F)cc3)=NO2)CC1 (centres undefined) | 9.27%

Row | SMILES | inhibition
51 | O=C(CSc1nnc(-c2cccs2)n1-c1ccccc1)NCc1ccco1 | -20.9%
52 | Cc1cc(Cl)c(S(=O)(=O)NCCC(=O)O)cc1OCC(N)=O | -0.81%
53 | Cc1cc(NC(=O)CN2CCC(O)(c3cccc(F)c3)CC2)no1 | -0.42%
54 | Cc1ccc(C(=O)N2CCCCCC2)cc1Br | -8.59%
55 | Cc1cc(=O)n(C)c(=O)n1CCCNc1ccccc1 | 8.62%
56 | COc1cccc(-c2nc(S(=O)(=O)c3ccccc3)c(N3CCOCC3)o2)c1 | 7.07%
57 | CCCOc1ccccc1-c1nc(SCCC(=O)O)n[nH]1 | -18.4%
58 | CSc1ccc(S(=O)(=O)Nc2cccc(F)c2)cc1 | -8.18%
59 | CC(c1nnc(SCC(=O)Nc2sccc2C#N)n1-c1ccc(Cl)cc1)N(C)C (centres undefined) | -3.98%
60 | O=S(=O)(N1CCOCC1)N1CCN(c2ccccc2F)CC1 | -11.7%
61 | CCCC(=O)Nc1ccc(C(=O)NCCCn2ccnc2)cc1 | -11.9%
62 | CC(C)(C)C(=O)CCN1C(=O)C2(OCCO2)c2ccccc21 | 11.1%
63 | O=C(COc1ccc(F)cc1)N(CC1=CCS(=O)(=O)C1)c1ccccc1 | -20.6%
64 | O=C(CS(=O)(=O)c1cn(Cc2ccc(Cl)cc2)c2ccccc12)N1CCOCC1 | -0.05%
65 | Cc1ccc(-c2noc(CSc3nnc(-c4ccccc4)n3C)n2)cc1 | 13.8%
66 | Cn1c(=O)[nH]c(=O)c2c1nc(N(CCO)Cc1ccccc1)n2Cc1ccccc1Cl | -2.48%
67 | N#CC1=C(N)C(C#N)(C#N)[C@H](c2ccsc2)[C@H]2COCC=C12 | -0.035%
68 | CN(C)[C@@H]1C(=O)C(C(N)=O)=C(O)[C@@]2(O)C(=O)C3=C(O)c4c(O)ccc(Cl)c4[C@@H](O)[C@H]3C[C@@H]12 | 43.4% (active)
69 | Cc1noc(C)c1C(=O)Nc1ccccn1 | -22.1%
70 | CC(=O)NCCc1ccc(S(=O)(=O)N(C)C2CCS(=O)(=O)C2)cc1 (centres undefined) | -15.7%
71 | COC(=O)c1ccc(Oc2nc(NC(C)C)nc(SC)n2)cc1 | -19.1%
72 | CCc1ccccc1NC(=O)CSc1nnc([C@@H](NC(=O)OC(C)(C)C)C(C)CC)o1 (some centres undefined) | -15.5%
73 | CCOC(=O)CC1C(=O)NCCN1C(=O)COc1ccc(Br)cc1C (centres undefined) | -24.8%
74 | C/C(=C(\C#N)C(=O)NCCCN1CCOCC1)N(C)C | 2.5%
75 | Cc1nn(-c2ccccc2)c2[nH]c(C(F)(F)F)cc(=O)c12 | -5.63%

Row | SMILES | inhibition
76 | O=C(CCOc1ccccc1)NCc1ccccc1 | 14.8%
77 | COC(=O)C1=C(C)Nc2ncnn2C1c1ccco1 (centres undefined) | -13.1%
78 | Cc1cc(NC(=O)Cn2nc(C(F)(F)F)c3c2CCCC3)no1 | -16.9%
79 | Cc1cc(C)n(C(=O)c2ccc(S(=O)(=O)N3CCCC3)cc2)n1 | -20.2%
80 | CCOC(=O)COc1ccc(Cl)cc1C1NC(=O)NC(C)=C1C(C)=O (centres undefined) | -10.9%
81 | CCSc1nc2c(c(=O)[nH]1)C(c1cccnc1)C(C(=O)OC(C)C)=C(C)N2 (centres undefined) | -1.79%
82 | CCC(C)n1[nH]c(=O)c2c(C)cc(C)nc21 (centres undefined) | 5.71%
83 | COC(=O)c1ccc(C2CC(=O)Nc3cc(OC)c(OC)cc32)cc1 (centres undefined) | -20.6%
84 | CCc1cc(Br)ccc1NC(=O)C1CCCO1 (centres undefined) | -16.5%
85 | CNC(=O)NCCN1CCCC1=O | 7.98%
86 | CCOc1ccc(-c2nnn(CC(=O)N3CCN(c4ccc(F)cc4)CC3)n2)cc1OCC | -5.75%
87 | O=C(Cc1nn[nH]n1)NCCC1=CCCCC1 | 17.3%
88 | O=C(CS(=O)(=O)Cc1ccccc1)Nc1cccnc1 | 6.45%
89 | Cc1cc(C)nc(NC(=O)C(C)N2C(=O)c3ccccc3C2=O)n1 (centres undefined) | -17.9%
90 | O=C(NCCc1ccccn1)c1ccc(COc2ccccc2)o1 | 15%
91 | COC(=O)Nc1ccc(S(=O)(=O)N(C)CC(F)(F)C(F)F)cc1 | -3.1%
92 | CCOC(=O)c1c(N)c(C#N)nn1-c1ccccc1C(=O)OC | -8.34%
93 | O=C(COc1ccccc1F)NC1CC1 | -9.95%
94 | CC(=O)N1C(=O)C2(Nc3ccccc3N2)c2ccccc21 | 7.24%
95 | O=C(c1ccccc1-c1ccccc1)N1CCOCC1 | -14.8%
96 | COc1cc(NS(=O)(=O)c2ccccc2)ccc1-n1nc(C)cc1C | -15.6%
97 | CS(=O)(=O)N(CC(=O)N1CCOCC1)c1ccc2c3c(cccc13)CC2 | -16.3%
98 | CN(C)S(=O)(=O)c1ccc(Oc2ccc(S(=O)(=O)N(C)C)cc2)cc1 | 7.29%
99 | COc1ccc(-c2nc(SCC(=O)N3CCOCC3)n[nH]2)cc1 | -14%
